Source: paper PMC4867259 (Free radical biology & medicine, 2016)

Experiments:
human recombinant COX-2 = target: T1, human recombinant COX-2 (Homo sapiens, UniProt P35354); experiment: COX-2 enzyme activity assay; type: biochemical
T1 sequence (P35354 18-604): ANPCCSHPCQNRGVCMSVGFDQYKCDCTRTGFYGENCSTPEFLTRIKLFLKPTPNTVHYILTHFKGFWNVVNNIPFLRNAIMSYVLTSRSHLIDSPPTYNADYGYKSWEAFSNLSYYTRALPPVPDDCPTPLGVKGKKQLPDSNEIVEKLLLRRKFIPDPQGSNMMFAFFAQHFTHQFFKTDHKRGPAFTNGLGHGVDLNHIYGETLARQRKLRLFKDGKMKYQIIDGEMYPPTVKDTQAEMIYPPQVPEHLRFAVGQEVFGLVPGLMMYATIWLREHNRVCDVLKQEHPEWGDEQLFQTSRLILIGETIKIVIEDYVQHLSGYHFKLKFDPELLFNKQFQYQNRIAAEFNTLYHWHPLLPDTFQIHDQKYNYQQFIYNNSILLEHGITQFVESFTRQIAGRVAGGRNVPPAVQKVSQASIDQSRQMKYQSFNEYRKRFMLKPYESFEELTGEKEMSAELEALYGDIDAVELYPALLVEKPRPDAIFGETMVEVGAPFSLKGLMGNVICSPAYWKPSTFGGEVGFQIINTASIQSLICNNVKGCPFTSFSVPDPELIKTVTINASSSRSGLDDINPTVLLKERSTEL
Method in brief: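 Test compound was preincubated with enzyme in 0.1 M Tris (pH 8.0) containing 5 mM EDTA, 2 mM phenol and 1 µM hematin. Arachidonic acid (5 µM final) was added for 2 min, and 0.1 M HCl stopped the reaction. Stannous chloride in 0.1 M HCl reduced PGG2/PGH2 to PGF2α, quantified by ELISA. IC50 values are mean ± SEM of four or more independent experiments.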

human recombinant 5-LOX = target: T2, human recombinant 5-LOX (Homo sapiens, UniProt P09917); experiment: 5-LOX activity, ferrous oxidation-xylenol orange; type: biochemical
T2 sequence (P09917 1-674): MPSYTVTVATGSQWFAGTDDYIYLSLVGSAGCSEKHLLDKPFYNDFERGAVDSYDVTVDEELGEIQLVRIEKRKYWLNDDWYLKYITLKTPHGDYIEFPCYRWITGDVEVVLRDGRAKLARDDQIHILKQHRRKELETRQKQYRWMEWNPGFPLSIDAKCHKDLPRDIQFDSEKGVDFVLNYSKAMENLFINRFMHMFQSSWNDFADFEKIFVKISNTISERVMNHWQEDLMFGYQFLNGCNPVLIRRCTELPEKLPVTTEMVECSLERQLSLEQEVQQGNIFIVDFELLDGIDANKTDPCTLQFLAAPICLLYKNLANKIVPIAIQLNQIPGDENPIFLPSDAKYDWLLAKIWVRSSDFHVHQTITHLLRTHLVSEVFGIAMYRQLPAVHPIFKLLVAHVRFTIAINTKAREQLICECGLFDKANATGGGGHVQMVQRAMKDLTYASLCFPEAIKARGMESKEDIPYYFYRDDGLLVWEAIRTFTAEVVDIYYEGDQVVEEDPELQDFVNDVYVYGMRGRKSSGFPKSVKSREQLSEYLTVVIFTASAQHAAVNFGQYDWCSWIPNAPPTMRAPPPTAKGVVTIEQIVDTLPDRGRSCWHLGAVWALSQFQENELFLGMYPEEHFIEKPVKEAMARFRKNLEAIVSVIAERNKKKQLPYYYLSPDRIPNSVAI

DEGS1 = target: T3, DEGS1 (Homo sapiens, UniProt O15121); experiment: In vitro DEGS assay with HCT-116 cell homogenates; type: biochemical
T3 sequence (O15121 1-323): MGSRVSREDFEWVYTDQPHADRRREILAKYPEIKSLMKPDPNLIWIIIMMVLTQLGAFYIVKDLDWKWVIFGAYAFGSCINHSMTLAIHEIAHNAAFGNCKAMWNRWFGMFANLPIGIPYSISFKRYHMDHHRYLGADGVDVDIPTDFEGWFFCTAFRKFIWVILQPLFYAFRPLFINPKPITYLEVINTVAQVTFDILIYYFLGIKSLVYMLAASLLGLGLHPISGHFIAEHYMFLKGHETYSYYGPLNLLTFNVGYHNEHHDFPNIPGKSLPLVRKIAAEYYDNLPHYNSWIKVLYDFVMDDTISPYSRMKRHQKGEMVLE
Method in brief: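 HCT-116 cells were treated for 1 or 2 h with test compound, reference inhibitor or DMSO. Cells were homogenized in 5 mM Hepes (pH 7.4) with 50 mM sucrose and kept 10 min on ice, and unbroken cells were removed at 250 × g for 5 min at 4 °C. Homogenate was incubated with 2 mM NADH and 10 μM C8:0-dihydroceramide substrate for 1 h at 37 °C. Lipids were extracted and C8:0-Cer and C8:0-SM quantified by LC-MS/MS; n = 3 independent experiments.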

DEGS = target: T4, DEGS (Rattus norvegicus, UniProt Q5XIF5); experiment: DEGS assay with rat liver microsomal fraction; type: biochemical; settings: rat liver microsomal fraction as source of DEGS; data not shown
T4 sequence (Q5XIF5 1-323): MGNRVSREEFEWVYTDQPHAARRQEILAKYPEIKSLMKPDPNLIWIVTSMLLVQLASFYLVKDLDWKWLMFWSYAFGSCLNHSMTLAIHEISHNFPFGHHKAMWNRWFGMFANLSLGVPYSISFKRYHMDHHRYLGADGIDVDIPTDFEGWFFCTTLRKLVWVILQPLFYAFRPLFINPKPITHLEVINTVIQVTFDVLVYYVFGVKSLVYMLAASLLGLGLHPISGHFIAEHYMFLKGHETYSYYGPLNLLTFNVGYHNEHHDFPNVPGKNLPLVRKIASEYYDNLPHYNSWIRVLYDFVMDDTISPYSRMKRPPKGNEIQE

[1] = tested on: DEGS-1 protein expression in HCT-116 cells; experiment: Western blotting of DEGS-1 protein expression; type: cell-based, human; settings: 10 or 20 μM for 8 or 16 h
Method in brief: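 HCT-116 cells were lysed in Tris-EDTA buffer with 1% SDS, 2 mM Na3VO4 and protease inhibitors. Protein was measured by BCA, and equal amounts were resolved by SDS-PAGE and immunoblotted with anti-DEGS-1 antibody.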

HCT-116 cells [2] = experiment: MTT cell viability assay, HCT-116; type: cell-based, human; settings: time- and dose-dependent
Method in brief: (§1)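 Cells were grown with 10% FBS at 37 °C and 5% CO2: HCT-116 in McCoy's 5A, HT-29 in DMEM. Cells were exposed to test compound at indicated concentrations and times, and viability was read by MTT (mitochondrial dehydrogenase activity) relative to DMSO controls. […] Values are mean SD of at least three independent experiments.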

HT-29 cells = experiment: MTT cell viability assay, HT-29; type: cell-based, human; settings: time- and dose-dependent
Method in brief: as §1

HCT-116 cells [3] = experiment: Annexin V / propidium iodide apoptosis, flow cytometry; type: cell-based, human; settings: 20 μM for 24 h, compared with DMSO-treated controls
Method in brief: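 HCT-116 cells were grown in McCoy's 5A with 10% FBS at 37 °C and 5% CO2. After treatment, floating and attached cells were pooled and stained with an annexin V–fluorescein/propidium iodide kit. Flow cytometry read apoptosis from annexin V (Ex 488, Em 518 nm) and necrosis from PI (Ex 488-540, Em 617 nm). Data are representative of three or more independent experiments.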

HCT-116 cells [4] = experiment: Western blotting of LC3-II, caspase-9 and PARP; type: cell-based, human; settings: 20 μM for 24 h
Method in brief: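 HCT-116 lysates were prepared in Tris-EDTA with 1% SDS, 2 mM Na3VO4 and protease inhibitors, and protein was quantified by BCA. Equal protein was resolved by SDS-PAGE and probed for LC3, caspase-9, PARP-1 and actin. Caspase-9 activation and PARP cleavage served as apoptosis read-outs and LC3-II as the autophagy read-out. Blots are representative of three or more independent experiments.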

HCT-116 cells [5] = experiment: Sphingolipid levels by LC-MS/MS; type: cell-based, human
Method in brief: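 Treated HCT-116 pellets were extracted in methanol/chloroform/water with internal standards (C12:0- and C25:0-ceramide, C17-sphingosine, C17-sphinganine, C12:0-SM), tip-sonicated 20 s, and incubated overnight at 48 °C. An aliquot was taken for total choline phospholipids (enzymatic colorimetric assay). The remainder was hydrolysed with methanolic KOH (37 °C, 2 h) and dried under N2. Positive-mode MRM LC-MS/MS was run, ceramides/sphingoid bases on C18 and SMs on C8; vs DMSO controls, n ≥ 3.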

[6] = tested on: colon tumorigenesis induced by AOM and DSS; experiment: AOM/DSS-induced colon tumorigenesis in mice; type: in vivo, male Balb/c mice; settings: 0.022% in diet

Cc1c(O)cc2c(c1C)O[C@](C)(CCC[C@H](C)CCC[C@H](C)CCCC(C)C)CC2 [γT, γ-tocopherol]
IC50 (human recombinant COX-2): > 50 µM
inhibition of COX-2 at 50 μM (human recombinant COX-2): neither γT nor δT at 50 μM inhibited COX-2
IC50 (human recombinant 5-LOX): > 50 µM
inhibition of 5-LOX at 50 μM (human recombinant 5-LOX): neither γT nor δT at 50 μM inhibited COX-2 or 5-LOX

Cc1cc(O)cc2c1O[C@](C)(CCC[C@H](C)CCC[C@H](C)CCCC(C)C(=O)O)CC2 (some centres unmarked) [δT-13’-COOH]
inhibition of DEGS1 enzyme activity (DEGS1; 20 μM, 1 h pre-incubation of HCT-116 cells): ~ 38%
inhibition of DEGS1 enzyme activity (DEGS1; 20 μM, 2 h pre-incubation of HCT-116 cells): ~ 47%
inhibition of DEGS enzyme activity (DEGS): failed to inhibit the enzyme activity
effect on DEGS-1 protein expression [1]: no effect
cell viability (HCT-116 cells [2]): decreased the viability
cell viability (HT-29 cells): decreased the viability
apoptosis (annexin V staining) (HCT-116 cells [3]): induced early and late-stage apoptosis
LC3-II, a marker of autophagy (HCT-116 cells [4]): increase of LC3-II
C16:0-Cer (HCT-116 cells [5]; 20 μM, 2 h incubation, compared with solvent controls): significant decrease
sphingomyelin species and total SMs (HCT-116 cells [5]; 10 or 20 μM, 1-16 h): persistent decrease
total dihydroceramides, individual dhCers and dihydrosphingosine (HCT-116 cells [5]; 10 or 20 μM, after 1-2 h treatment, compared with controls): dose-dependently increased

C/C(=C\CC/C(C)=C/CC[C@]1(C)CCc2cc(O)cc(C)c2O1)CC/C=C(\C)C(=O)O [δTE-13’-COOH]
effect on body weight ([6]; compared with the control diet): no effect
effect on food intake ([6]; compared with the control diet): no effect
decrease in number of large tumors (> 2 mm^2) ([6]; compared with controls, p < 0.05): 58%
colon tumors per mouse ([6]; mean ± SEM, n = 15-17, p < 0.01 vs control diet (4.7 ± 0.3)): 3.1 ± 0.3 tumors per mouse
cell viability (HCT-116 cells [2]): decreased the viability
cell viability (HT-29 cells): decreased the viability
apoptosis (annexin V staining) (HCT-116 cells [3]): induced early and late-stage apoptosis
LC3-II, a marker of autophagy (HCT-116 cells [4]): increase of LC3-II

CCCCCCCCCCCCCC1=C([C@@H](O)[C@H](CO)NC(=O)CCCCCCC)C1 [C8-CPPC, C8-cyclopropenylceramide, reference compound]
inhibition of DEGS1 enzyme activity (DEGS1; 1 μM, 1 or 2 h treatment of HCT-116 cells): ~ 95%

Cc1cc(O)cc2c1O[C@](C)(CCC[C@H](C)CCC[C@H](C)CCCC(C)C)CC2 [δT, δ-tocopherol]
inhibition of COX-2 at 50 μM (human recombinant COX-2): neither γT nor δT at 50 μM inhibited COX-2
inhibition of 5-LOX at 50 μM (human recombinant 5-LOX): neither γT nor δT at 50 μM inhibited COX-2 or 5-LOX
